What was measured:
[1] = Retention time of the compound by LC-MS/MS analysis; format: physicochemical
Outline: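 LC-MS/MS used a YMC-Pack ODS-A column (1.5 × 150 mm, 5 μm) at 30°C, 0.1 ml/min. Mobile phase was water and acetonitrile, each with 0.01% TFA. Gradient: 12→60% B over 30 min, →90% B over 5 min, hold 5 min. Detection was UV 220 nm with positive ESI Q-TOF (capillary 3300 V, cone 45 V), collision energy 20 eV and xenon as collision gas.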

Hepatocyte [2] = test: Drug level in human hepatocytes treated with [14C]-rivoglitazone at 30 uM after 3 hrs by radio-HPLC/LC-MS/MS analysis; format: ADME, cell-based
Outline: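 Freshly isolated hepatocytes were suspended in HBSS at 2×10^6 viable cells/ml; trypan-blue viability was rat 88%, monkey 91 and 94%, human 66, 73 and 81%. Donors were rat (7 weeks, 170 g) and two male cynomolgus monkeys. Cells were incubated with [¹⁴C]rivoglitazone (30 μM) for 3 h at 37°C under 95% O₂/5% CO₂. Acetonitrile stop, sonication, samples pooled per species, supernatant analysed by radio-HPLC and LC-MS.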

[3] = Drug level in monkey hepatocytes treated with [14C]-rivoglitazone at 30 uM after 3 hrs by radio-HPLC/LC-MS/MS analysis; details: cynomolgus monkey
Hepatocyte [4] = test: Drug level in rat hepatocytes treated with [14C]-rivoglitazone at 30 uM after 3 hrs by radio-HPLC/LC-MS/MS analysis; format: ADME, cell-based
Liver microsome [5] = test: Drug level in Sprague-Dawley rat liver microsomes treated with [14C]-rivoglitazone at 20 uM after 2 to 4 hrs by radio-HPLC/LC-MS/MS analysis in presence of NADPH-generating system/SAM and UDPGA/SAM; format: ADME
Liver microsome [6] = test: Drug level in human liver microsomes treated with [14C]-rivoglitazone at 20 uM after 2 to 4 hrs by radio-HPLC/LC-MS/MS analysis in presence of NADPH-generating system/SAM and UDPGA/SAM; format: ADME
[7] = Drug level in cynomolgus monkey liver microsomes treated with [14C]-rivoglitazone at 20 uM after 2 to 4 hrs by radio-HPLC/LC-MS/MS analysis in presence of NADPH-generating system/SAM and UDPGA/SAM; format: ADME, Macaca fascicularis
Hepatocyte [8] = test: Drug level in rat hepatocytes treated with [14C]-rivoglitazone at 30 uM after 3 hrs by radio-HPLC/LC-MS/MS analysis in presence of NADPH-generating system/SAM; format: ADME, cell-based
[9] = Drug level in cynomolgus monkey liver microsomes treated with [14C]-rivoglitazone at 20 uM after 2 hrs by radio-HPLC/LC-MS/MS analysis in presence of NADPH-generating system/SAM; format: ADME, Macaca fascicularis
Outline: (§1)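 Pooled male liver microsomes (1 mg/ml protein; rat from 94 Sprague-Dawley, monkey from 8 cynomolgus, human from 23 donors) were incubated with [¹⁴C]rivoglitazone (20 μM). Buffer: 10 mM potassium phosphate (pH 7.4). Cofactors: NADPH-generating system (2 mM NADP⁺, 20 mM G6P, 2 U/ml G6PDH, 10 mM MgCl₂), with or without 2 mM SAM. Incubation 2 h at 37°C with shaking; controls lacked NADPH system and SAM alone. Acetonitrile stop, radio-HPLC plus LC-MS.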

Hepatocyte [10] = test: Drug level in human hepatocytes treated with [14C]-rivoglitazone at 30 uM after 3 hrs by radio-HPLC/LC-MS/MS analysis in presence of NADPH-generating system/SAM; format: ADME, cell-based
Liver microsome [11] = test: Drug level in Sprague-Dawley rat liver microsomes treated with [14C]-rivoglitazone at 20 uM after 2 hrs by radio-HPLC/LC-MS/MS analysis in presence of NADPH-generating system/SAM; format: ADME; outline: as §1
Liver microsome [12] = test: Drug level in human liver microsomes treated with [14C]-rivoglitazone at 20 uM after 2 hrs by radio-HPLC/LC-MS/MS analysis in presence of NADPH-generating system/SAM; format: ADME; outline: as §1
[13] = test system: Hepatocyte (Macaca fascicularis); test: Drug level in monkey hepatocytes treated with [14C]-rivoglitazone at 30 uM after 3 hrs by radio-HPLC/LC-MS/MS analysis in presence of NADPH-generating system/SAM; details: cynomolgus monkey
Hepatocyte [14] = test: Drug level in rat hepatocytes treated with [14C]-rivoglitazone at 30 uM after 3 hrs by radio-HPLC/LC-MS/MS analysis in presence of UDPGA and UDPGA/SAM; format: ADME, cell-based
Liver microsome [15] = test: Drug level in Sprague-Dawley rat liver microsomes treated with [14C]-rivoglitazone at 20 uM after 4 hrs by radio-HPLC/LC-MS/MS analysis in presence of UDPGA and UDPGA/SAM; format: ADME
Outline: (§2)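 Pooled male liver microsomes (1 mg/ml; rat from 94 Sprague-Dawley, monkey from 8 cynomolgus, human from 23 donors) were pretreated with alamethicin (50 μg/mg protein, 15 min, ice). Incubation with [¹⁴C]rivoglitazone (20 μM) in 100 mM Tris-HCl (pH 7.5), 10 mM MgCl₂, 5 mM UDPGA, with or without 2 mM SAM, 4 h at 37°C. Controls lacked UDPGA and SAM alone. Radio-HPLC and LC-MS analysis.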

[16] = Drug level in monkey hepatocytes treated with [14C]-rivoglitazone at 30 uM after 3 hrs by radio-HPLC/LC-MS/MS analysis in presence of UDPGA and UDPGA/SAM; details: cynomolgus monkey
[17] = target: T1, UDP-glucuronosyltransferase 1A3 (Homo sapiens, UniProt P35503); test: Activity of human UGT1A3 expressed in microsomes isolated from baculovirus infected insect cell assessed as enzyme-mediated compound formation treated with [14C]-rivoglitazone at 20 uM after 4 hrs by radio-HPLC/LC-MS/MS analysis in presence of NADPH-generating system/SAM; format: ADME
T1 sequence (P35503 whole entry): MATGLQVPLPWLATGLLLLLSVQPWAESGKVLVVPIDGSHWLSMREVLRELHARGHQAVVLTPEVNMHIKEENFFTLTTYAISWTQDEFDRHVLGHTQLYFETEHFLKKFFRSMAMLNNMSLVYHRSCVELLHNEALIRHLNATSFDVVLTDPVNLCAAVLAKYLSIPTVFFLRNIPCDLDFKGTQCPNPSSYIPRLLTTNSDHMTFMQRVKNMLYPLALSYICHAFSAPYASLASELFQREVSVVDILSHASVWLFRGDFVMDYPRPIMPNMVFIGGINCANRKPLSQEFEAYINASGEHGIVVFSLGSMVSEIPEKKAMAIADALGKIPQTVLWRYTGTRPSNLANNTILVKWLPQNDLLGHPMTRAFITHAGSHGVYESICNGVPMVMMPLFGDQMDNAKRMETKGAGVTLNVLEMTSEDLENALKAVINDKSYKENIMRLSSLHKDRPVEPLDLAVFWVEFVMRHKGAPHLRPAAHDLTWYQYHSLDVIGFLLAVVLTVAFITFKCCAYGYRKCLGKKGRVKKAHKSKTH

Liver microsome [18] = test: Drug level in human liver microsomes treated with [14C]-rivoglitazone at 20 uM after 4 hrs by radio-HPLC/LC-MS/MS analysis in presence of UDPGA and UDPGA/SAM; format: ADME; outline: as §2
[19] = Drug level in cynomolgus monkey liver microsomes treated with [14C]-rivoglitazone at 20 uM after 4 hrs by radio-HPLC/LC-MS/MS analysis in presence of UDPGA and UDPGA/SAM; format: ADME, Macaca fascicularis; outline: as §2
[20] = target: T2, UDP-glucuronosyltransferase 2B7 (Homo sapiens, UniProt P16662); test: Activity of human UGT2B7 expressed in microsomes isolated from baculovirus infected insect cell assessed as enzyme-mediated compound formation treated with [14C]-rivoglitazone at 20 uM after 4 hrs by radio-HPLC/LC-MS/MS analysis in presence of NADPH-generating system/SAM; format: ADME
T2 sequence (P16662 whole entry): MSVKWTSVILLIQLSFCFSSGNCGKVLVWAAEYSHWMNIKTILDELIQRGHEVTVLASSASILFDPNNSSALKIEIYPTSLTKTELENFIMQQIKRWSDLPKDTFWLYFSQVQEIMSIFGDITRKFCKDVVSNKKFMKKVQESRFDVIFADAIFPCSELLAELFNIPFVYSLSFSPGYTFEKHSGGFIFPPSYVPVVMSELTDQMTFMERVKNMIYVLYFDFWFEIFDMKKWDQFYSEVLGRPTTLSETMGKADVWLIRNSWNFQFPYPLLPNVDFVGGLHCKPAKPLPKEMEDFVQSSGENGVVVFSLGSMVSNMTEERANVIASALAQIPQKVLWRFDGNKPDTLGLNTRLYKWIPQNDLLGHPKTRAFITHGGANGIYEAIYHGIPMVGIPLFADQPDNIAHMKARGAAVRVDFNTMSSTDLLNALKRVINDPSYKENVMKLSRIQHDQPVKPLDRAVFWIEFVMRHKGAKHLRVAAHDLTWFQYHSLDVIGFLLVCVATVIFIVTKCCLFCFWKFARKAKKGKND

Hepatocyte [21] = test: Drug level in human hepatocytes treated with [14C]-rivoglitazone at 30 uM after 3 hrs by radio-HPLC/LC-MS/MS analysis in presence of UDPGA and UDPGA/SAM; format: ADME, cell-based

Row | Structure (SMILES) | Retention_time [1] [min] | Drug metabolism (Hepatocyte [14]) | Drug metabolism (Liver microsome [15]) | Drug metabolism [16] | Drug metabolism [17] | Drug metabolism (Liver microsome [18]) | Drug metabolism [19] | Drug metabolism [20] | Drug metabolism (Hepatocyte [21]) | other results
1 | Cn1c(COc2ccc(CC3SC(=O)NC3=O)cc2)nc2ccc(OS(=O)(=O)O)cc21 (stereo not drawn) | 18.9 | – | – | – | – | – | – | – | – | Drug metabolism (Hepatocyte [2]): metabolite_detected; Drug metabolism [3]: metabolite_detected; Drug metabolism (Hepatocyte [4]): metabolite_detected
2 | COc1ccc2nc(COc3ccc(CC(SC)C(N)=O)cc3)n(C)c2c1 (stereo not drawn) | 20.4 | – | – | – | – | – | – | – | – | Drug metabolism (Hepatocyte [8]): metabolite_detected; Drug metabolism [9]: metabolite_detected; Drug metabolism (Hepatocyte [10]): metabolite_detected; Drug metabolism (Liver microsome [11]): metabolite_detected; Drug metabolism (Liver microsome [12]): metabolite_detected; Drug metabolism [13]: metabolite_detected

Further lines, with some results ahead:

Row | Retention_time [1] [min] | Drug metabolism (Hepatocyte [14]) | Drug metabolism (Liver microsome [15]) | Drug metabolism [16] | Drug metabolism [17] | Drug metabolism (Liver microsome [18]) | Drug metabolism [19] | Drug metabolism [20] | Drug metabolism (Hepatocyte [21]) | Structure (SMILES) | other results
3 | 24.2 | – | – | – | – | – | – | – | – | COc1ccc2nc(COc3ccc(CC(SC)C(=O)O)cc3)n(C)c2c1 (stereo not drawn) | Drug metabolism (Liver microsome [5]): metabolite_detected; Drug metabolism (Liver microsome [6]): metabolite_detected; Drug metabolism [7]: metabolite_detected
4 | 17.3 | metabolite_detected | metabolite_detected | metabolite_detected | metabolite_detected | metabolite_detected | metabolite_detected | metabolite_detected | metabolite_detected | COc1ccc2nc(COc3ccc(CC(SC(=O)N[C@@H]4O[C@H](C(=O)O)[C@@H](O)[C@H](O)[C@H]4O)C(=O)O)cc3)n(C)c2c1 (stereo partly drawn) | –
5 | 19.8 | metabolite_detected | metabolite_detected | metabolite_detected | metabolite_detected | metabolite_detected | metabolite_detected | metabolite_detected | metabolite_detected | COc1ccc2nc(COc3ccc(CC4SC(=O)N([C@@H]5O[C@H](C(=O)O)[C@@H](O)[C@H](O)[C@H]5O)C4=O)cc3)n(C)c2c1 (stereo partly drawn) | –

From ChEMBL document CHEMBL3526048, “In vitro metabolism of rivoglitazone, a novel peroxisome proliferator-activated receptor γ agonist, in rat, monkey, and human liver microsomes and freshly isolated hepatocytes” (Drug Metab Dispos, 2011)
